Laboratory results published in ChEMBL document CHEMBL1156652, “Antiurolithic effect of lupeol and lupeol linoleate in experimental hyperoxaluria” (J Nat Prod, 2008).
The source made the active and inactive calls.

How the values were obtained:
Rattus norvegicus [1] = assay: Effect on superoxide dismutase activity in kidney of Wistar rat assessed per mg of protein at 50 mg/kg/day, po for 28 days; type: functional
In short: (§1)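 Normal male Wistar rats, no ethylene glycol, dosed orally at 50 mg/kg body wt/day for 28 days. Kidney homogenate, 10% in 0.01 M Tris-HCl pH 7.4. SOD unit defined as 50% inhibition of pyrogallol autoxidation; CAT as µmol H2O2 utilized/min. GSH, vitamins C and E as µg/mg protein. Protein by Lowry. Mean ± SEM, 6 rats/group.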

Rattus norvegicus [2] = assay: Increase in catalase activity in kidney of ethylene glycol-induced hyperoxaluria Wistar rat model assessed per mg of protein at 50 mg/kg/day, po for 28 days; type: functional
In short: (§2)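 Ethylene glycol-hyperoxaluric male Wistar rats (0.75% in drinking water, 28 days), co-dosed orally at 50 mg/kg body wt/day. Kidney homogenate, 10% in 0.01 M Tris-HCl pH 7.4. SOD unit defined as 50% inhibition of pyrogallol autoxidation; CAT as µmol H2O2 utilized/min. GSH, vitamins C and E as µg/mg protein. Mean ± SEM, 6 rats/group.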

Rattus norvegicus [3] = assay: Effect on catalase activity in kidney of Wistar rat assessed per mg of protein at 50 mg/kg/day, po for 28 days; type: functional; in short: as §1
Rattus norvegicus [4] = assay: Increase in glutathione peroxidase activity in kidney of ethylene glycol-induced hyperoxaluria Wistar rat model assessed per mg of protein at 50 mg/kg/day, po for 28 days; type: functional; in short: as §2
Rattus norvegicus [5] = assay: Effect on glutathione peroxidase activity in kidney of Wistar rat assessed per mg of protein at 50 mg/kg/day, po for 28 days; type: functional; in short: as §1
Rattus norvegicus [6] = assay: Increase in glutathione level in kidney of ethylene glycol-induced hyperoxaluria Wistar rat model assessed per mg of protein at 50 mg/kg/day, po for 28 days; type: functional; in short: as §2
Rattus norvegicus [7] = assay: Effect on glutathione level in kidney of Wistar rat assessed per mg of protein at 50 mg/kg/day, po for 28 days; type: functional; in short: as §1
Rattus norvegicus [8] = assay: Increase in vitamin C level in kidney of ethylene glycol-induced hyperoxaluria Wistar rat model assessed per mg of protein at 50 mg/kg/day, po for 28 days; type: functional; in short: as §2
Rattus norvegicus [9] = assay: Effect on vitamin C level in kidney of Wistar rat assessed per mg of protein at 50 mg/kg/day, po for 28 days; type: functional; in short: as §1
Rattus norvegicus [10] = assay: Increase in vitamin E level in kidney of ethylene glycol-induced hyperoxaluria Wistar rat model assessed per mg of protein at 50 mg/kg/day, po for 28 days; type: functional; in short: as §2
Rattus norvegicus [11] = assay: Effect on vitamin E level in kidney of Wistar rat assessed per mg of protein at 50 mg/kg/day, po for 28 days; type: functional; in short: as §1
Rattus norvegicus [12] = assay: Reduction in ascorbate-induced lipid peroxidation levels in kidney of ethylene glycol-induced hyperoxaluria Wistar rat model assessed as malondialdehyde release per mg of protein at 50 mg/kg/day, po for 28 days; type: functional
In short: (§3)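 Male Wistar rats given 0.75% ethylene glycol in drinking water for 28 days, with drug orally at 50 mg/kg body wt/day throughout. Kidney homogenized 10% in ice-cold 0.01 M Tris-HCl, pH 7.4. Lipid peroxidation read as malondialdehyde released, with 10 mM ferrous sulfate or 0.2 mM ascorbate as inducer. Mean ± SEM, 6 rats/group.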

Rattus norvegicus [13] = assay: Effect on ascorbate-induced lipid peroxidation levels in kidney of Wistar rat assessed as malondialdehyde release per mg of protein at 50 mg/kg/day, po for 28 days; type: functional
In short: (§4)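 Normal male Wistar rats (120 ± 20 g), no ethylene glycol, given drug orally at 50 mg/kg body wt/day for 28 days. Kidney homogenized 10% in ice-cold 0.01 M Tris-HCl, pH 7.4. Lipid peroxidation read as malondialdehyde released, with 10 mM ferrous sulfate or 0.2 mM ascorbate as inducer. Mean ± SEM, 6 rats/group.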

Rattus norvegicus [14] = assay: Reduction in ferrous sulfate-induced lipid peroxidation levels in kidney of ethylene glycol-induced hyperoxaluria Wistar rat model assessed as malondialdehyde release per mg of protein at 50 mg/kg/day, po for 28 days; type: functional; in short: as §3
Rattus norvegicus [15] = assay: Effect on ferrous sulfate-induced lipid peroxidation levels in kidney of Wistar rat assessed as malondialdehyde release per mg of protein at 50 mg/kg/day, po for 28 days; type: functional; in short: as §4
Rattus norvegicus [16] = assay: Protective effect in kidney of ethylene glycol-induced hyperoxaluria Wistar rat model assessed as normal glomerulus/tubule at 50 mg/kg/day, po for 28 days; type: functional, organism-based
In short: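 Hyperoxaluria induced with 0.75% ethylene glycol in drinking water for 28 days, with concurrent oral dosing at 50 mg/kg body wt/day. Kidney portions fixed in 10% formalin, stained with hematoxylin and eosin, and examined by light microscopy for glomeruli, tubules, crystal deposits and infiltration.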

Rattus norvegicus [17] = assay: Nephrotoxicity in Wistar rat at 50 mg/kg/day, po for 28 days; type: toxicity, organism-based; parameters: route oral; settings: in vivo, 672 h
In short: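 Male Wistar rats (120 ± 20 g), six per group, dosed orally once daily for 28 days, alone or alongside 0.75% ethylene glycol in drinking water to induce hyperoxaluria. After decapitation, kidneys were homogenized (10%) in ice-cold 0.01 M Tris-HCl pH 7.4 for ALP and γ-GT assays, or formalin-fixed, H&E-stained and examined by light microscopy. Data reported as mean ± SEM.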

Rattus norvegicus [18] = assay: Renoprotective effect in ethylene glycol-hyperoxaluria Wistar rat model assessed as increase in renal alkaline phosphatase activity per mg of protein at 50 mg/kg/day, po for 28 days; type: functional
In short: (§5)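 Ethylene glycol given at 0.75% in drinking water for 28 days to male Wistar rats, with concurrent oral dosing at 50 mg/kg body wt/day. Kidney homogenate in 0.01 M Tris-HCl pH 7.4. ALP read as phenol liberated from disodium phenyl phosphate, Folin colour at alkaline pH; γ-GT as p-nitroaniline liberated/min/mg protein. Mean ± SEM, 6 rats/group.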

Rattus norvegicus [19] = assay: Effect on renal alkaline phosphatase activity in Wistar rat assessed per mg of protein at 50 mg/kg/day, po for 28 days; type: functional
In short: (§6)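 Normal male Wistar rats, no ethylene glycol, dosed orally at 50 mg/kg body wt/day for 28 days. Kidney homogenate in 0.01 M Tris-HCl pH 7.4. ALP read as phenol liberated from disodium phenyl phosphate, Folin colour at alkaline pH; γ-GT as p-nitroaniline liberated/min/mg protein. Mean ± SEM, 6 rats/group.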

Rattus norvegicus [20] = assay: Renoprotective effect in ethylene glycol-hyperoxaluria Wistar rat model assessed as increase in renal gamma glutamyl transferase activity mg of protein at 50 mg/kg/day, po for 28 days; type: functional; in short: as §5
Rattus norvegicus [21] = assay: Effect on renal gamma glutamyl transferase activity in Wistar rat assessed mg of protein at 50 mg/kg/day, po for 28 days; type: functional; in short: as §6
Rattus norvegicus [22] = assay: Reduction of lactate dehydrogenase activity in liver of ethylene glycol-induced hyperoxaluria Wistar rat model assessed per mg of protein at 50 mg/kg/day, po for 28 days; type: functional
In short: (§7)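 Hyperoxaluria produced with 0.75% ethylene glycol in drinking water for 28 days, with concurrent oral dosing at 50 mg/kg body wt/day. Liver and kidney homogenized 10% in ice-cold 0.01 M Tris-HCl pH 7.4. LDH assayed with glyoxylate as substrate; GAO and XO by published methods. Mean ± SEM, 6 rats/group.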

Rattus norvegicus [23] = assay: Effect on lactate dehydrogenase activity in liver of Wistar rat assessed per mg of protein at 50 mg/kg/day, po for 28 days; type: functional
In short: (§8)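 Normal male Wistar rats, no ethylene glycol, given oral dosing at 50 mg/kg body wt/day for 28 days. Liver and kidney homogenized 10% in ice-cold 0.01 M Tris-HCl pH 7.4. LDH assayed with glyoxylate as substrate; GAO and XO by published methods. Mean ± SEM, 6 rats/group.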

Rattus norvegicus [24] = assay: Reduction of xanthine oxidase activity in liver of ethylene glycol-induced hyperoxaluria Wistar rat model assessed per mg of protein at 50 mg/kg/day, po for 28 days; type: functional; in short: as §7
Rattus norvegicus [25] = assay: Effect on xanthine oxidase activity in liver of Wistar rat assessed per mg of protein at 50 mg/kg/day, po for 28 days; type: functional; in short: as §8
Rattus norvegicus [26] = assay: Reduction of glycolic acid oxidase activity in liver of ethylene glycol-induced hyperoxaluria Wistar rat model assessed per mg of protein at 50 mg/kg/day, po for 28 days; type: functional; in short: as §7
Rattus norvegicus [27] = assay: Effect on glycolic acid oxidase activity in liver of Wistar rat assessed per mg of protein at 50 mg/kg/day, po for 28 days; type: functional; in short: as §8
Rattus norvegicus [28] = assay: Reduction of lactate dehydrogenase activity in kidney of ethylene glycol-induced hyperoxaluria Wistar rat model assessed per mg of protein at 50 mg/kg/day, po for 28 days; type: functional; in short: as §7
Rattus norvegicus [29] = assay: Effect on lactate dehydrogenase activity in kidney of Wistar rat assessed per mg of protein at 50 mg/kg/day, po for 28 days; type: functional; in short: as §8
Rattus norvegicus [30] = assay: Reduction of xanthine oxidase activity in kidney of ethylene glycol-induced hyperoxaluria Wistar rat model assessed per mg of protein at 50 mg/kg/day, po for 28 days; type: functional; in short: as §7
Rattus norvegicus [31] = assay: Effect on xanthine oxidase activity in kidney of Wistar rat assessed per mg of protein at 50 mg/kg/day, po for 28 days; type: functional; in short: as §8
Rattus norvegicus [32] = assay: Increase in superoxide dismutase activity in kidney of ethylene glycol-induced hyperoxaluria Wistar rat model assessed per mg of protein at 50 mg/kg/day, po for 28 days; type: functional; in short: as §2

C=C(C)[C@@H]1CC[C@]2(C)CC[C@]3(C)C(CC[C@@H]4[C@@]5(C)CC[C@H](OC(=O)CCCCCCC/C=C/C/C=C/CCCCC)C(C)(C)[C@@H]5CC[C@]43C)[C@@H]12 (some centres undefined) [LUPEOL LINOLEATE]
Activity (Rattus norvegicus [1]): 5 | Activity (Rattus norvegicus [2]): 155.3 µmol/min | Activity (Rattus norvegicus [3]): 164.9 µmol/min | Activity (Rattus norvegicus [4]): 8.01 µg/min | Activity (Rattus norvegicus [5]): 8.32 µg/min | Activity (Rattus norvegicus [6]): 4.59 µg | Activity (Rattus norvegicus [7]): 4.76 µg | Activity (Rattus norvegicus [8]): 1.74 µg | Activity (Rattus norvegicus [9]): 1.89 µg | Activity (Rattus norvegicus [10]): 0.97 µg | Activity (Rattus norvegicus [11]): 1.06 µg | Activity (Rattus norvegicus [12]): 4.95 nmol | Activity (Rattus norvegicus [13]): 4.45 nmol | Activity (Rattus norvegicus [14]): 13.38 nmol | Activity (Rattus norvegicus [15]): 12.2 nmol | Activity (Rattus norvegicus [16]): Active | Activity (Rattus norvegicus [17]): Non-toxic | Activity (Rattus norvegicus [18]): 1.65 µmol/min | Activity (Rattus norvegicus [19]): 1.68 µmol/min | Activity (Rattus norvegicus [20]): 8.62 nmol/min | Activity (Rattus norvegicus [21]): 8.79 nmol/min | Activity (Rattus norvegicus [22]): 2.39 | Activity (Rattus norvegicus [23]): 2.33 | Activity (Rattus norvegicus [24]): 1.39 | Activity (Rattus norvegicus [25]): 1.28 | Activity (Rattus norvegicus [26]): 3.12 nmol | Activity (Rattus norvegicus [27]): 2.75 nmol | Activity (Rattus norvegicus [28]): 2.26 | Activity (Rattus norvegicus [29]): 2.01 | Activity (Rattus norvegicus [30]): 0.97 | Activity (Rattus norvegicus [31]): 0.9 | Activity (Rattus norvegicus [32]): 4.82

C=C(C)[C@@H]1CC[C@]2(C)CC[C@]3(C)[C@H](CC[C@@H]4[C@@]5(C)CC[C@H](O)C(C)(C)[C@@H]5CC[C@]43C)[C@@H]12 [LUPEOL]
Activity (Rattus norvegicus [1]): 5.04 | Activity (Rattus norvegicus [2]): 141.6 µmol/min | Activity (Rattus norvegicus [3]): 164.2 µmol/min | Activity (Rattus norvegicus [4]): 7.11 µg/min | Activity (Rattus norvegicus [5]): 8.31 µg/min | Activity (Rattus norvegicus [6]): 4.27 µg | Activity (Rattus norvegicus [7]): 4.75 µg | Activity (Rattus norvegicus [8]): 1.6 µg | Activity (Rattus norvegicus [9]): 1.86 µg | Activity (Rattus norvegicus [10]): 0.91 µg | Activity (Rattus norvegicus [11]): 1.04 µg | Activity (Rattus norvegicus [12]): 5.11 nmol | Activity (Rattus norvegicus [13]): 4.5 nmol | Activity (Rattus norvegicus [14]): 15.11 nmol | Activity (Rattus norvegicus [15]): 12.14 nmol | Activity (Rattus norvegicus [16]): Active | Activity (Rattus norvegicus [17]): Non-toxic | Activity (Rattus norvegicus [18]): 1.53 µmol/min | Activity (Rattus norvegicus [19]): 1.72 µmol/min | Activity (Rattus norvegicus [20]): 8.28 nmol/min | Activity (Rattus norvegicus [21]): 8.73 nmol/min | Activity (Rattus norvegicus [22]): 2.42 | Activity (Rattus norvegicus [23]): 2.35 | Activity (Rattus norvegicus [24]): 1.54 | Activity (Rattus norvegicus [25]): 1.31 | Activity (Rattus norvegicus [26]): 3.61 nmol | Activity (Rattus norvegicus [27]): 2.77 nmol | Activity (Rattus norvegicus [28]): 2.41 | Activity (Rattus norvegicus [29]): 2.05 | Activity (Rattus norvegicus [30]): 1.09 | Activity (Rattus norvegicus [31]): 0.93 | Activity (Rattus norvegicus [32]): 4.67
